Published values pooled from the literature.
CDK16: Cyclin-dependent kinase 16 (CDK16, Homo sapiens, UniProt Q00536)
CDK16 with cyclin Y: Cyclin-dependent kinase 16, with cyclin Y (CDK16, Homo sapiens, UniProt Q00536)

target	observed	action	technique	concentration	measurement	result	Compound
CDK16	enzyme activity	inhibitor		0.1 µM	inhibition	-12.9%	Cc1cc(O)c(-c2ccc([C@@H](C)CN(C)C)cc2)c2c1[nH]c(=O)c1sccc12
CDK16	enzyme activity	inhibitor		1 µM	inhibition	5%	CO[C@@H]1[C@H](N(C)C(=O)c2ccccc2)C[C@H]2O[C@]1(C)n1c3ccccc3c3c4c(c5c6ccccc6n2c5c31)C(=O)NC4
CDK16 with cyclin Y	binding			1 µM	remaining binding	107%	COc1ccc2oc(-c3ccc4nc(N)oc4c3)c/c(=N\c3ccccc3NC(=O)CCN)c2c1
CDK16	cell-free assay		competition with immobilised ligand	25 µM	remaining binding	68%	N#Cc1ccc(NC(=O)Nc2ccccc2)cc1
CDK16 with cyclin Y	enzyme activity	inhibitor		1 µM	activity vs control	106%	CC(C)S(=O)(=O)c1ccc2nccc(Nc3ccc4sc(C5CCCC5)nc4c3)c2c1
CDK16	binding			1 µM	remaining binding	99%	COc1ccc2[nH]c3c4[nH]c5ccc(OC)cc5c4c4c(c3c2c1)C(=O)NC4=O
CDK16	enzyme activity	inhibitor		1 µM	inhibition	10%	C=CC(=O)N1CCC[C@@H](n2nc(-c3ccc(Oc4ccccc4)cc3)c3c(N)ncnc32)C1
CDK16	binding			1 µM	remaining binding	100%	Cc1ccc(NC(=O)c2ccnc(C(F)(F)F)c2)cc1-c1cc(OCCO)nc(N2CCOCC2)c1
CDK16	binding		competition with immobilised ligand	0.5 µM	remaining binding	90%	CCCCC(=O)Nc1ccc(-c2ccc3ncn(CCC)c(=O)c3c2)cn1
